According to ChEMBL document CHEMBL2311282, “Asymmetric synthesis and anti-protozoal activity of the 8,4'-oxyneolignans virolin, surinamensin and analogues” (Eur J Med Chem, 2013):
In brackets after ≈: the same amount, converted by molar mass.

Legend:
Leishmania donovani = test: Anti-protozoal activity against Leishmania donovani MHOM-ET-67/L82 amastigotes after 72 hrs by Alamar blue assay; assay type: functional, organism-based; conditions: MHOM-ET-67/L82, 72 h
[1] = Toxicity against rat L6 cells after 72 hrs by Alamar blue assay; assay type: cell-based
Summary of the method: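 Cytotoxicity was measured on the L6 rat skeletal myoblast cell line, with podophyllotoxin as the positive control.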

Plasmodium falciparum = test: Anti-protozoal activity against Plasmodium falciparum K1 IEF stage after 72 hrs by [3H]hypoxanthine incorporation assay; assay type: functional, organism-based
Summary of the method: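 P. falciparum K1 strain was tested at the IEF stage, with chloroquine as the positive control.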

| IC50 (Plasmodium falciparum) [µg/mL] | Structure (SMILES) | IC50 (Leishmania donovani) [µg/mL] | IC50 at 72 h [1] [µg/mL] |
| --- | --- | --- | --- |
| 1.71 (≈ 4.77 µM) | C/C=C/c1ccc(O[C@H](C)[C@@H](O)c2ccc(OC)c(OC)c2)c(OC)c1 | 10.6 (≈ 29.6 µM) | 13.2 (≈ 36.8 µM) |
| 8.47 (≈ 19.8 µM) | COc1cc(Br)ccc1O[C@H](C)[C@@H](O)c1cc(OC)c(OC)c(OC)c1 | 11.3 (≈ 26.4 µM) | 20.3 (≈ 47.5 µM) |
| 4.31 (≈ 11.7 µM) | COc1ccc([C@H](O)[C@@H](C)Oc2ccc(Br)cc2OC)cc1 | 4.79 (≈ 13 µM) | 13.5 (≈ 36.8 µM) |
| 3.12 (≈ 7.89 µM) | COc1ccc(C(=O)[C@@H](C)Oc2ccc(Br)cc2OC)cc1OC | 12.1 (≈ 30.6 µM) | 41.6 (≈ 105 µM) |
| 49.3 (≈ 112 µM) | COCO[C@H](c1ccc(OC)c(OC)c1)[C@@H](C)Oc1ccc(Br)cc1OC | 60.3 (≈ 137 µM) | 50.6 (≈ 115 µM) |
| 2.5 (≈ 6.29 µM) | COc1ccc([C@@H](O)[C@@H](C)Oc2ccc(Br)cc2OC)cc1OC | 10.8 (≈ 27.2 µM) | 20.9 (≈ 52.6 µM) |

The remaining lines, values behind:

| Structure (SMILES) | IC50 (Plasmodium falciparum) [µg/mL] | IC50 (Leishmania donovani) [µg/mL] | IC50 at 72 h [1] [µg/mL] |
| --- | --- | --- | --- |
| C/C=C/c1ccc(O[C@H](C)[C@@H](O)c2ccccc2)c(OC)c1 | 3.23 (≈ 10.8 µM) | 2.29 (≈ 7.67 µM) | 11.9 (≈ 39.9 µM) |
| CCCCCCCCCCCCCCCCOP(=O)([O-])OCC[N+](C)(C)C [MILTEFOSINE] | – | 0.144 (≈ 0.353 µM) | – |
| C/C=C/c1ccc(O[C@H](C)[C@@H](OCOC)c2ccccc2)c(OC)c1 | 47.3 (≈ 138 µM) | 52.5 (≈ 153 µM) | 52.3 (≈ 153 µM) |
| C/C=C/c1ccc(O[C@H](C)[C@H](O)c2ccc3c(c2)OCO3)c(OC)c1 | 1.73 (≈ 5.05 µM) | 10.2 (≈ 29.8 µM) | 14.7 (≈ 42.9 µM) |
| COc1cc(Br)ccc1O[C@H](C)[C@H](O)c1ccc2c(c1)OCO2 | 10.8 (≈ 28.3 µM) | 9.2 (≈ 24.1 µM) | 48.2 (≈ 126 µM) |
| C/C=C/c1ccc(O[C@H](C)[C@@H](O)c2ccc(OC)cc2)c(OC)c1 | 1.33 (≈ 4.05 µM) | 5.54 (≈ 16.9 µM) | 15.5 (≈ 47.2 µM) |
| COc1cc(-c2ccccc2)ccc1O[C@H](C)[C@@H](O)c1ccccc1 | 5.99 (≈ 17.9 µM) | 2.48 (≈ 7.42 µM) | 11.2 (≈ 33.5 µM) |
| C/C=C/c1ccc(O[C@H](C)[C@@H](O)c2ccc3c(c2)OCO3)c(OC)c1 | 4.59 (≈ 13.4 µM) | 6.82 (≈ 19.9 µM) | 15.3 (≈ 44.7 µM) |
| CCN(CC)CCCC(C)Nc1ccnc2cc(Cl)ccc12 (stereo unspecified) [CHLOROQUINE] | 0.54 (≈ 1.69 µM) | – | – |
